# Rad51 HR inh – Rad51 (human) homologous recombination inhibition. Q06609. hRad51 DNA strand exchange, fluorescence dequenching. inhibition, % at 10 µM. hit rate 0.085% among 200,000;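 active = inhibition above 40% at the single screening dose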;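 also: 0% = DMSO control wells and 100% = blanks with heterologous ssDNA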
#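 material = hRad51 filaments on single-stranded DNA | reagent = Donor/quencher-labelled 47-bp dsDNA substrate | compound = 10 µM final, single point | schedule = strand-exchange reaction 15 min at room temperature | measured by = fluorescein emission 520 nm, excitation 485 nm | read-out basis = % inhibition versus plate control and blank means | benchmarks = plate controls and plate blanks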
# CHOP inhibitor – inhibitors of CHOP induction in ER stress response; CHO-K1 CHOP-promoter luciferase, tunicamycin-induced, 15-18 h; hit rate 3.8% among 220,000; inhibition, % at 10 µM;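 active = compounds that reduced the stress-induced luciferase reporter signal by more than about 70% of percent inhibition, limit read from the data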;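 also: 0% = tunicamycin plus vehicle and 100% = wells without tunicamycin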
# Wee1 stabilizer – inhibitors of human Wee1 degradation | hit rate 1.2% among 220,000 | reporter increase, % at 5 µM | AID 1321 | HeLa Luc-Wee1K328M stability, luciferase luminescence; 100% = proteasome inhibitor MG132 effect | P30291;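 active = activation above the mean of all tested compounds plus 3 SD, set per screening run, cut at about 8.8% in these data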;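 also: cells exposed to compound for 20 h before luminescence read; 0% = DMSO alone and 100% = MG132 at 30 µM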
# PKD1 inh – inhibitors of human PKD1 kinase. Q15139. PKD1 kinase fluorescence polarization assay. inhibition, % (concentration not given with the values). hit rate 0.056% among 200,000. AID 797
# Target sequence (Q15139 whole entry, looked up): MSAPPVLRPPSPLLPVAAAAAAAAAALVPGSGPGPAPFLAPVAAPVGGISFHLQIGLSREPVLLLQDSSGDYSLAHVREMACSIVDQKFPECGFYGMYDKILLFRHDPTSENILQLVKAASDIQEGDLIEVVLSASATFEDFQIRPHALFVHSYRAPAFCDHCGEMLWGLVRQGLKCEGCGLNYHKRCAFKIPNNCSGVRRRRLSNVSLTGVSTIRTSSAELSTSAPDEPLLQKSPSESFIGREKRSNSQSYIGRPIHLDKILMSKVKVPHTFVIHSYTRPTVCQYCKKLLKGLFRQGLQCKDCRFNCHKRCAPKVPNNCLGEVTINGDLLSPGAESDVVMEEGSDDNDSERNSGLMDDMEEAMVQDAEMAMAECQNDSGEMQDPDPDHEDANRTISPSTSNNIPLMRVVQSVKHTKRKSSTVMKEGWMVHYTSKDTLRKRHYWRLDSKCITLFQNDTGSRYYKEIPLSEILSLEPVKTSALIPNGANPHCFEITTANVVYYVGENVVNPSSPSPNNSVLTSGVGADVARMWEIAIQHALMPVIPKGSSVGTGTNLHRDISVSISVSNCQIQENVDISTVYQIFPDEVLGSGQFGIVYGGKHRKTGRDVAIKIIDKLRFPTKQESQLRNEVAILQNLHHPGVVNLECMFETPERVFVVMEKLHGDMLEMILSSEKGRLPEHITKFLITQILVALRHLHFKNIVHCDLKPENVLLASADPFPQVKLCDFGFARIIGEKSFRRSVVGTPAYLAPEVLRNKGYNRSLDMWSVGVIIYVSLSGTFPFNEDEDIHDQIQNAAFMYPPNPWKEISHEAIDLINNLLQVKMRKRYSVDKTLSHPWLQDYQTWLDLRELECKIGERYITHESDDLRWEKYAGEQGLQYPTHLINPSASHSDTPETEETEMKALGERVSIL
# Arbovirus inh – blocks arbovirus infection; arbovirus infection cell-based antiviral screen; inhibition, % at 10 µM; hit rate 0.37% among 200,000; in the data active = inhibition above about 30%
# L major viab – inhibitors of Leishmania major promastigote growth. hit rate 9% among 200,000. inhibition, % at 10 µM. Leishmania major promastigotes, resazurin fluorescence viability;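 also: promastigotes grown with compound for 44 hours at 28 °C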
# The depositor's hits bear a star; nt = not tested or not shown. The list is not random: actives were taken first. Their share in the collection is about 12%. Rule as the data show it, unless noted: active = inhibition above about 50%; inactive = the rest.
SMILES,Rad51 HR inh,CHOP inhibitor,Wee1 stabilizer,PKD1 inh,Arbovirus inh,L major viab
CCOc1ccccc1NC(=O)CCCn1cc([N+](=O)[O-])cn1,6,30,5,4,5,-1
CNC(=O)CN1C(=O)C2C3C=CC(C3)C2C1=O (stereo unspecified),6,78*,-2,-15,6,1
O=C(O)c1cccc(S(=O)(=O)N2CCN(C(c3ccccc3)c3ccccc3)CC2)c1,-8,-8,0,-1,15,-7
Cc1cc(-c2nnc3n2N=C(c2ccc(-c4ccccc4)cc2)CS3)n[nH]1,0,-18,-3,4,-23,66*
COc1ccc2oc(=O)c(-c3csc(Nc4cccc(O)c4)n3)cc2c1,nt,0,-2,4,-32,99*
CN(C)c1ccnc(N(Cc2ccccc2)Cc2ccccc2)c1C#N,8,48,6,-3,-13,98*
O=C(CN1C(=O)NC2(CCOc3ccccc32)C1=O)Nc1ccc(F)c(F)c1F (stereo unspecified),4,-12,3,-2,1,-2
CCCCn1nnc(NC(=O)c2ccc(-c3cccc(Cl)c3)o2)n1,-5,17,0,-5,-13,51*
N#CC1=C(N)OC2=C(CCc3ccccc32)C1c1ccccc1Cl (stereo unspecified),nt,87*,-1,-3,-33,15
Cn1cnnc1SC(C(=O)Nc1cccc(C(F)(F)F)c1)c1ccccc1 (stereo unspecified),-3,57,5,-1,6,-12
O=C(NCCNCc1ccc(F)cc1)c1ccco1,-2,6,-2,-4,7,54*
Cc1ccc(C(=O)CSc2nc3cc(S(=O)(=O)N4CCOCC4)ccc3o2)cc1,6,41,1,5,9,-5
Cc1ccc(S(=O)(=O)NC(C(=O)Oc2cc3oc(=O)cc(C)c3cc2Cl)C(C)C)cc1 (stereo unspecified),-3,12,2,-6,9,2
CC(C)Cc1nnc(NC(=O)c2cc(-c3ccncc3)nc3ccccc23)s1,12,1,9.2*,nt,nt,nt
CN(C)C(=O)/N=N/C(=O)N(C)C,nt,-12,nt,nt,nt,nt
O=C(C1CCCN(S(=O)(=O)c2cccc3nonc23)C1)N1CCN(c2cccc(Cl)c2)CC1 (stereo unspecified),4,47,-1,1,14,93*
COc1ccc(C2C3=C(CC(C)(C)CC3=O)Nc3cc4c(cc32)OCO4)cc1 (stereo unspecified),-9,30,0,-6,0,99*
CCC(C)n1c(S(=O)(=O)O)nc2ccccc21 (stereo unspecified),-2,34,4,-1,8,-5
CCCCOc1ccc(-c2nnn(CC(=O)NCCc3c[nH]c4ccccc34)n2)cc1,-2,79*,2,-7,-10,40
C=CCc1ccc(OCC(O)CN2CCCCC2C)c(OC)c1 (stereo unspecified),8,7,5,-6,5,93*
CCCCCC(=O)Nc1ccc(-c2csc(N)n2)cc1,nt,3,2,-3,-11,12
N#CCSc1nc(N)c(C#N)c(C2CCCCC2)c1C#N,10,49,-3,-2,34*,15
COc1ccc(/C=C/CN2CCCC(C(=O)c3ccc(OC)c(F)c3)C2)cc1 (stereo unspecified),nt,0,9.1*,-4,11,82*
O=C1c2ccccc2N2C(=O)c3ccccc3[C@H]2N1c1ccccc1,9,-41,-2,-2,30*,5
COc1cc(C(=O)O/N=C2/C=CC(=O)C(C)=C2C)cc(OC)c1OC,nt,40,0,-6,-34,100*
SMILES,Rad51 HR inh,CHOP inhibitor,Wee1 stabilizer,PKD1 inh,Arbovirus inh,L major viab
COc1ccc(-c2csc3nc(C)nc(N4CCN(c5ccc(C(C)=O)cc5)CC4)c23)cc1OC,2,18,-1,4,-4,18
Cc1cc2cc(C(c3nnnn3Cc3ccccc3)N3CCc4ccccc43)c(=O)[nH]c2cc1C (stereo unspecified),nt,19,-1,-4,-4,99*
COCc1c(CCl)cnc(C)c1O,nt,-25,-2,-7,-2,11
CN1CCN(S(=O)(=O)c2cccs2)CC1,5,-11,-2,6,1,8
C[n+]1ccc(C(=O)N/N=C/c2ccco2)cc1,8,12,0,1,-8,8
Cc1[nH]n(-c2ccccc2)c(=O)c1C=Nc1cccc2cccnc12,0,-28,2,-18,-9,64*
CN(C)c1nc(Cl)nc(N(C#N)CCOc2ccccc2)n1,17,-17,-2,3,2,9
Cc1nn(Cc2ccccc2)c2c1C(c1ccc(Cl)cc1)C(C#N)=C(N)O2 (stereo unspecified),-4,25,2,2,0,85*
CC(C)C1C2CCC(C2)C1N (stereo unspecified),nt,-12,nt,nt,nt,nt
N=c1c2c(-c3ccccc3)c(-c3ccccc3)n(Cc3ccco3)c2ncn1CCO,5,-19,-1,-3,-37,100*
O=C(Nc1ccccc1)c1ccccc1N=Cc1cccc(O)c1,0,10,5,-3,3,11
CSc1ccccc1NC(=O)CN(Cc1ccccc1)S(C)(=O)=O,5,42,5,-4,17,5
CC(=O)c1ccc(NC(=O)C(C)OC(=O)c2ccc3c(c2)nc(C)n3-c2ccccc2)cc1 (stereo unspecified),15,25,8.8*,-6,-3,-1
O=C(COc1ccc(Br)cc1)Nc1ccccc1N1CCCC1,-3,70*,4,3,-8,-7
CC(=O)c1cccc(NC(=O)CN2C(=S)NC(C)(C)CC2C)c1 (stereo unspecified),3,6,0,-3,10,-6
c1ccc2c(c1)CCN(c1nc(CN3CCOCC3)nc3sc4c(c13)CCCC4)C2,-6,85*,-1,-3,-29,19
COc1ccc(N/N=C(C)/C(=N/O)C(=O)Nc2ccccc2)cc1,0,15,0,4,-29,-2
C/C(=N\NC(=O)C1CC1)c1ccccc1O,4,13,4,-1,0,-2
CCOC(=O)c1sc2nc(N3CCCC3)c3c(c2c1N)CC(C)(C)OC3,-1,-1,2,-5,-3,6
c1ccc(Cn2nnnc2C(c2cccs2)N2CCc3ccccc3C2)cc1 (stereo unspecified),4,76*,-3,-9,-6,51*
COc1c(OC(C)=O)ccc(/C=C/c2ccc3cccc(OCc4ccccc4)c3n2)c1[N+](=O)[O-],6,41,-4,2,-4,62*
Cc1ccc2nc3sc(C(=O)Nc4c(C)[nH]c(=O)[nH]c4=O)c(N)c3cc2c1,-20,-12,2,-3,-5,-5
O=C(CSc1nnc2ccccn12)Nc1ccc2c(c1)OCCO2,nt,1,0,2,1,0
CCCCC1=CC2=C(c3ccco3)C(=O)C(C)(OC(=O)c3ccc(OC)cc3)C(=O)C2=CN1Cc1ccc(OC)cc1 (stereo unspecified),5,-2,nt,nt,nt,nt

# High-throughput results from PubChem.
